In ChEMBL document CHEMBL1145431, “Improved anti-osteoporosis potency and reduced endometrial membrane hyperplasia during hormone replacement therapy with estrogen-RGD peptide conjugates” (2007):
Where a SMILES comes first, the peptide text is derived from it. The star is where a group is joined. X1 = C[C@]12CC[C@@H]3c4ccc(OCC(=O)*)cc4CC[C@H]3[C@@H]1CCC2O

Legend:
Type in all cases: functional
Mus musculus [1] = assay: Effect on serum calcium level in ovariectomized mouse at 0.1103 mmol/kg, ip once daily for 4 weeks
Summary of the method: (§1)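 OVX Kuiming mice dosed i.p. daily for 4 weeks in 0.5% CMC. Blood taken retro-orbitally on the day after the last dose, stood 30 min, spun at 3000 g for 20 min, serum stored at -20 °C. Calcium by o-methylphenolphthalein complexone, phosphorus by molybdenum blue, ALP by activity with disodium phenylphosphate substrate.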

Mus musculus [2] = assay: Effect on mineral content in mouse at 0.1103 mmol/kg, po
Summary of the method: (§2)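 Female Kuiming mice (7 weeks old, 30.7 ± 3.1 g) under abdominal OVX, sham group abdominorotomy only. From day 5 after surgery, dosed orally once daily for 4 weeks at 110.3 × 10-3 mmol/kg in 0.5% CMC (0.2 mL), vehicle group CMC alone. Blood drawn retro-orbitally, then left femur and organs removed under pentobarbital (40.0 mg/kg, i.p.).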

Mus musculus [3] = assay: Effect on phosphorous level in mouse femur at 0.055 mmol/kg, ip
Summary of the method: (§3)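 Dose-response in OVX Kuiming mice, i.p. daily for 4 weeks in 0.5% CMC at 11.03, 55.15 or 110.3 × 10-3 mmol/kg. Left femur: length, then defatting, drying at 120 °C for 6 h (dry weight), ashing at 800 °C for 8 h. Ash/dry ratio gives mineral content. Ash Ca and P measured colorimetrically. Liver, lung and spleen weighed directly. n = 12, ANOVA.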

Mus musculus [4] = assay: Effect on uterus weight in mouse at 0.011 mmol/kg, ip
Summary of the method: (§4)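 Dose study in abdominally ovariectomized female Kuiming mice (30.7 ± 3.1 g). Daily i.p. dosing in aqueous 0.5% CMC from day 5 after surgery for 4 weeks, at 110.3, 55.15 or 11.03 × 10-3 mmol/kg. Liver, lung, spleen and uterus were removed after pentobarbital euthanasia and weighed. n = 12, ANOVA, p < 0.05.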

Mus musculus [5] = assay: Effect on uterus weight in mouse at 0.1103 mmol/kg, po
Mus musculus [6] = assay: Effect on liver weight in mouse at 0.011 mmol/kg, ip; summary of the method: as §3
Mus musculus [7] = assay: Effect on femur ash weight in ovariectomized mouse at 0.1103 mmol/kg, ip once daily for 4 weeks
Summary of the method: (§5)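 Female Kuiming mice (7 weeks, 30.7 ± 3.1 g) ovariectomized, sham group abdominorotomy. From day 5, i.p. once daily for 4 weeks at 110.3 × 10-3 mmol/kg in 0.5% CMC. Left femur cleaned, length measured, defatted in chloroform-methanol (2:1, 2 × 3 h), dried 120 °C 6 h for dry weight, ashed 800 °C 8 h. Mineral content = ash/dry weight. Ash dissolved in 6 N HCl and diluted. Ca by o-methylphenolphthalein complexone, P by molybdenum blue. Lungs and livers weighed directly.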

Mus musculus [8] = assay: Effect on spleen weight in ovariectomized mouse at 0.1103 mmol/kg, ip once daily for 4 weeks
Summary of the method: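 Female Kuiming mice (7 weeks old, 30.7 ± 3.1 g), abdominal OVX under pentobarbital (40.0 mg/kg i.p.). From day 5 after surgery, i.p. injection once daily for 4 weeks, compound in aqueous 0.5% CMC prepared just before use. The day after the last dose, mice were anesthetized and killed, and lungs, livers, spleens and uteri were removed and weighed directly. n = 12, ANOVA, p < 0.05.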

Mus musculus [9] = assay: Effect on phosphorus level in mouse at 0.110 mmol/kg, po; summary of the method: as §2
Mus musculus [10] = assay: Effect on calcium level in mouse femur at 0.055 mmol/kg, ip; summary of the method: as §3
Mus musculus [11] = assay: Effect on phosphorus level in ovariectomized mouse at 0.1103 mmol/kg, ip once daily for 4 weeks; summary of the method: as §5
Mus musculus [12] = assay: Effect on uterus weight in mouse at 0.055 mmol/kg, ip; summary of the method: as §4
Mus musculus [13] = assay: Effect on mineral level in mouse femur at 0.055 mmol/kg, ip; summary of the method: as §3
Mus musculus [14] = assay: Effect on femur ash weight in recipient mouse at 0.055 mmol/kg, ip; summary of the method: as §3
Mus musculus [15] = assay: Effect on serum phosphorous Concentration in mouse at 0.110 mmol/kg, po
Summary of the method: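 Oral OVX Kuiming mouse model, dosed daily for 4 weeks at 110.3 × 10-3 mmol/kg in 0.5% CMC. Retro-orbital blood stood 30 min at room temperature and was spun at 3000 g for 20 min. Serum kept at -20 °C. Calcium read by o-methylphenolphthalein complexone, phosphorus by molybdenum blue, ALP by activity on disodium phenylphosphate substrate.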

Mus musculus [16] = assay: Effect on spleen weight in mouse at 0.055 mmol/kg, ip; summary of the method: as §3
Mus musculus [17] = assay: Effect on serum ALP lavel in ovariectomized mouse at 0.1103 mmol/kg, ip once daily for 4 weeks; summary of the method: as §1
Mus musculus [18] = assay: Effect on phosphorous level in mouse femur at 0.011 mmol/kg, ip; conditions: in the assay text read “0.11 mmol/kg” for “0.011 mmol/kg”; summary of the method: as §3

`CC(C)[C@H](NC(=O)[C@H](CC(=O)O)NC(=O)CNC(=O)[C@H](CCCNC(=N)N)NC(=O)COc1ccc2c(c1)CC[C@@H]1[C@@H]2CC[C@]2(C)C(O)CC[C@@H]12)C(=O)O` (some centres not stated) (X1-RGDV-OH) was tested, and the Activity (Mus musculus [1]) was 2.003 mmol/L, the Ratio (Mus musculus [2]) was 51.9% and the Activity (Mus musculus [3]) was 24.315%. For the same compound, the Activity (Mus musculus [4]) was 55.7 mg, the Activity (Mus musculus [5]) was 40.7 mg and the Activity (Mus musculus [6]) was 1.48 g. For the same compound, the Activity (Mus musculus [7]) was 40 mg, the Activity (Mus musculus [8]) was 132 mg and the Activity (Mus musculus [9]) was 24.997%. It also gave an Activity (Mus musculus [10]) of 57.13%, an Activity (Mus musculus [11]) of 24.991% and an Activity (Mus musculus [12]) of 57.6 mg. For the same compound, the Ratio (Mus musculus [13]) was 0.539, the Activity (Mus musculus [14]) was 32.3 mg and the Activity (Mus musculus [15]) was 1.61 mmol/L. It also gave an Activity (Mus musculus [16]) of 140 mg and an Activity (Mus musculus [17]) of 30.514 U/L.

With `C[C@]12CC[C@@H]3c4ccc(OCC(=O)N[C@@H](CCCNC(=N)N)C(=O)NCC(=O)N[C@@H](CC(=O)O)C(=O)N[C@@H](CO)C(=O)O)cc4CC[C@H]3[C@@H]1CCC2O` (some centres not stated) (X1-RGDS-OH) the Activity (Mus musculus [1]) was 2.004 mmol/L, the Ratio (Mus musculus [2]) was 52.2% and the Activity (Mus musculus [3]) was 24.274%. The Activity (Mus musculus [4]) was 52.8 mg, the Activity (Mus musculus [5]) was 43.2 mg and the Activity (Mus musculus [6]) was 1.42 g. The Activity (Mus musculus [7]) was 37 mg, the Activity (Mus musculus [8]) was 124 mg and the Activity (Mus musculus [9]) was 24.994%. It also gave an Activity (Mus musculus [10]) of 52.1%, an Activity (Mus musculus [11]) of 24.949% and an Activity (Mus musculus [12]) of 48.6 mg. For the same compound, the Ratio (Mus musculus [13]) was 0.479, the Activity (Mus musculus [14]) was 31.6 mg and the Activity (Mus musculus [15]) was 1.6 mmol/L. For the same compound, the Activity (Mus musculus [16]) was 136 mg and the Activity (Mus musculus [17]) was 31.429 U/L.

For `C[C@]12CC[C@@H]3c4ccc(OCC(=O)N[C@@H](CCCNC(=N)N)C(=O)NCC(=O)N[C@@H](CC(=O)O)C(=O)N[C@@H](Cc5ccccc5)C(=O)O)cc4CC[C@H]3[C@@H]1CCC2O` (some centres not stated) (X1-RGDF-OH), the Activity (Mus musculus [18]) was 25.46%, the Activity (Mus musculus [1]) was 2.005 mmol/L and the Ratio (Mus musculus [2]) was 52.5%. It also gave an Activity (Mus musculus [3]) of 24.845%, an Activity (Mus musculus [4]) of 60.6 mg and an Activity (Mus musculus [5]) of 47.5 mg. The Activity (Mus musculus [6]) was 1.57 g, the Activity (Mus musculus [7]) was 35.8 mg and the Activity (Mus musculus [8]) was 131 mg. The Activity (Mus musculus [9]) was 25.532%, the Activity (Mus musculus [10]) was 54.493% and the Activity (Mus musculus [11]) was 25.46%. The Activity (Mus musculus [12]) was 55.3 mg, the Ratio (Mus musculus [13]) was 0.504 and the Activity (Mus musculus [14]) was 31.6 mg. For the same compound, the Activity (Mus musculus [15]) was 1.6 mmol/L, the Activity (Mus musculus [16]) was 123 mg and the Activity (Mus musculus [17]) was 31.529 U/L.
